Measurements taken from article PMC3589814 (Journal of molecular biology, 2012).

Experiments:
Assay in all cases: isothermal titration calorimetry
Assay type in all cases: binding
ScRR1 [1] = target: ScRR1 (Saccharomyces cerevisiae, UniProt P21524, Q288A)
In short: (§1)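 Yeast RR1 (wild type or loop 2 mutant) in the ITC cell at 25 °C, in 50 mM Hepes pH 7.0 with 5 mM MgCl₂, 5 mM DTT and 5% glycerol (20 µM protein for wild type). Titrant was 0.5 mM dGTP. For ADP binding the protein was pre-saturated with dGTP (500 µM); for CDP binding it was pre-saturated with AMPPNP. Blank-corrected heats were fitted to a one-site model, and Kd was taken from the association constant.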

ScRR1 [2] = target: ScRR1 (Saccharomyces cerevisiae, UniProt P21524, R293A)
Chain of ScRR1 (Saccharomyces cerevisiae, UniProt P21524, R293A) (P21524 whole entry R293A): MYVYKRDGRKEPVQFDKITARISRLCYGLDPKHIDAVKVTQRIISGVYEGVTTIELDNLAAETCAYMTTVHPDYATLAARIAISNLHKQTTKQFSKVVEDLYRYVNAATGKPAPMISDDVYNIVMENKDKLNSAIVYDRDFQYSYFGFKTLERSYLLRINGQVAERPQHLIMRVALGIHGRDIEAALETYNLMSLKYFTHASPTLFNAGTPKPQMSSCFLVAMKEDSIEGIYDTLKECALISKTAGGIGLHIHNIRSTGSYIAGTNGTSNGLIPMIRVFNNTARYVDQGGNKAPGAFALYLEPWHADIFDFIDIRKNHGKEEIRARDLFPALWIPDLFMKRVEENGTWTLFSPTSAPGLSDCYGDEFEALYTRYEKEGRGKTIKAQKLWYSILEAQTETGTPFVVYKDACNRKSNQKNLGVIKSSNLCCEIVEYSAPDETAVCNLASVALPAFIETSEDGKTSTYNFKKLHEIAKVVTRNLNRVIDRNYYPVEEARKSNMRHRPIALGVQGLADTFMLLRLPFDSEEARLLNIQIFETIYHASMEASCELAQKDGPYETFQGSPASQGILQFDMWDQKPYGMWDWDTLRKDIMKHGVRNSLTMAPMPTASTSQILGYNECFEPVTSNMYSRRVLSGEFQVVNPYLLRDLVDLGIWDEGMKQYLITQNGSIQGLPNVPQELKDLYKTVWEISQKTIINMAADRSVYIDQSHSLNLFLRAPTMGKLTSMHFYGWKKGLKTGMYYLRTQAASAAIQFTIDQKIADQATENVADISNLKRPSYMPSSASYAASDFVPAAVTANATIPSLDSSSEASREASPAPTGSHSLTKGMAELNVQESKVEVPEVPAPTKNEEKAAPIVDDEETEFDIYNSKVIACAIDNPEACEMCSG
In short: as §1

ScRR1 [3] = target: T1, ScRR1 (Saccharomyces cerevisiae, UniProt P21524)
T1 sequence (P21524 1-888): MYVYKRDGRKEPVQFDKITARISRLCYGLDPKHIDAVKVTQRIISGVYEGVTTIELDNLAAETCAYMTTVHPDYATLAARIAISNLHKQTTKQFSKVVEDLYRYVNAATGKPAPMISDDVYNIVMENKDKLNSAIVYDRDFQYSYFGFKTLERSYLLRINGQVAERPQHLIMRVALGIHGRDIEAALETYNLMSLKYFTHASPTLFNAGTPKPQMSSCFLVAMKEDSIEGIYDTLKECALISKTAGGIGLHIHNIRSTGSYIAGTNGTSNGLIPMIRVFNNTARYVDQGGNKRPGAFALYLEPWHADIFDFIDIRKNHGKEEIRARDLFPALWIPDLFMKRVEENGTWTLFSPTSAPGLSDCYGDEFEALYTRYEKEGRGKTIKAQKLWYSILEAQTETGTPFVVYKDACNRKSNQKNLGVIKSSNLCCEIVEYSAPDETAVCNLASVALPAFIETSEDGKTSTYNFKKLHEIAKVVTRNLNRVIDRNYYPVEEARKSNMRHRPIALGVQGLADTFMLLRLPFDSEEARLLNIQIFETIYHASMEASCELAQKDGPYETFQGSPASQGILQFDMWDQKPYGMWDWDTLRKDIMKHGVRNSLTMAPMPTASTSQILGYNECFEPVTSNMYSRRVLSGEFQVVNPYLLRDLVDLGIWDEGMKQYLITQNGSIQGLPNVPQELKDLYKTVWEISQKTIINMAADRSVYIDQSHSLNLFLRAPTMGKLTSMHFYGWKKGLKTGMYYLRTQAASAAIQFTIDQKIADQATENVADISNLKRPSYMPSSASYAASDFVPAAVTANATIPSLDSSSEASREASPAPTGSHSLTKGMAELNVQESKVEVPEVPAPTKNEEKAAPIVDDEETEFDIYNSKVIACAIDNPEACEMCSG
In short: as §1

Chain of ScRR1 (Saccharomyces cerevisiae, UniProt P21524, Q288A) (P21524 whole entry Q288A): as the sequence (P21524 whole entry R293A) above, with Q288A, A293R counted along it

## Nc1nc2c(ncn2[C@H]2C[C@H](O)[C@@H](COP(=O)(O)OP(=O)(O)OP(=O)(O)O)O2)c(=O)[nH]1 [dGTP]
ScRR1 [1]
  Kd: 520 nM
ScRR1 [2]
  Kd: 570 nM
ScRR1 [3]
  Kd: 270 nM
